Laboratory results taken from ChEMBL document CHEMBL3271978, “Synthesis and some pharmacological properties of [4-homoserine]oxytocin” (J Med Chem, 1977).
Positions of bridges follow the written chain, without caps; N, C: chain ends. Non-standard residues stand in square brackets, D forms with d. Residues, ends and D or L forms follow the SMILES beside them. hSer = N[C@@H](CCO)C(=O)O

Columns and labels:
[1] = Oxytocic potency in rat uterus; type: functional
How it was run: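 Isolated rat uterus suspended in bath solution without Mg2+; oxytocic activity assayed against USP posterior pituitary reference standard.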

[2] = system: Rattus norvegicus; experiment: Oxytocic activity in iv dosed lactating rat anesthetized with pentobarbital assessed as milk ejection; type: functional
How it was run: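 Lactating rats anesthetized with pentobarbital received peptide by intravenous injection; milk-ejection response measured relative to USP posterior pituitary reference standard.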

[3] = system: Rattus norvegicus; experiment: Antidiuretic activity in iv dosed hydrated rat anesthetized with ethanol; type: ADME, organism-based, Urine; conditions: in vivo
[4] = Oxytocic potency in rat uterus in presence of 0.5 mM Mg2+; type: functional
How it was run: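 Isolated rat uterus suspended in solution containing 0.5 mM Mg2+; oxytocic activity assayed against USP posterior pituitary reference standard.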

[5] = Ratio of oxytocic potency in rat uterus to antidiuretic activity in iv dosed hydrated rat anesthetized with ethanol
[6] = species: Rattus norvegicus; experiment: Vasopressor activity in phenoxybenzamine-treated rat under urethane anesthesia; type: ADME, organism-based; conditions: in vivo
How it was run: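 Rats pretreated with phenoxybenzamine, under urethane anesthesia; pressor response assayed against USP posterior pituitary reference standard.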

[7] = Ratio of oxytocic potency in rat uterus to vasopressor activity in phenoxybenzamine-treated rat under urethane anesthesia

Activity [3] [U/mg] | Activity [6] [U/mg] | SMILES | Activity [1] [U/mg] | Activity [2] [U/mg] | Activity [4] [U/mg] | Ratio [5] | Ratio [7]
4 |  | CC[C@H](C)[C@@H]1NC(=O)[C@H](Cc2ccc(O)cc2)NC(=O)[C@@H](N)CSSC[C@@H](C(=O)N2CCC[C@H]2C(=O)N[C@@H](CC(C)C)C(=O)NCC(N)=O)NC(=O)[C@H](CC(N)=O)NC(=O)[C@H](CCC(N)=O)NC1=O [OXYTOCIN] | 520 | 474 | 486 |  | 
0.06 | 0.028 | CC[C@H](C)[C@@H]1NC(=O)[C@H](Cc2ccc(O)cc2)NC(=O)[C@@H](N)CSSC[C@@H](C(=O)N2CCC[C@H]2C(=O)N[C@@H](CC(C)C)C(=O)NCC(N)=O)NC(=O)[C@H](CC(N)=O)NC(=O)[C@H](CO)NC1=O (H-CYISNCPLG-NH2; disulfide 1-6) | 148 | 255 | 331 | 80 | >1950
0.24 | 0.021 | CC[C@H](C)[C@@H]1NC(=O)[C@H](Cc2ccc(O)cc2)NC(=O)[C@@H](N)CSSC[C@@H](C(=O)N2CCC[C@H]2C(=O)N[C@@H](CC(C)C)C(=O)NCC(N)=O)NC(=O)[C@H](CC(N)=O)NC(=O)[C@H](CCO)NC1=O (H-CYI[hSer]NCPLG-NH2; disulfide 1-6) | 125 | 357 | 380 | 520 | 5950
1.8 | 0.43 | CC[C@H](C)[C@@H]1NC(=O)[C@H](Cc2ccc(O)cc2)NC(=O)[C@@H](N)CSSC[C@@H](C(=O)N2CCC[C@H]2C(=O)N[C@@H](CC(C)C)C(=O)NCC(N)=O)NC(=O)[C@H](CC(N)=O)NC(=O)[C@H]([C@@H](C)O)NC1=O (H-CYITNCPLG-NH2; disulfide 1-6) | 923 | 543 | 719 | 510 | 2150
0.044 | 0.12 | CC[C@H](C)[C@@H]1NC(=O)[C@H](Cc2ccc(O)cc2)NC(=O)[C@@H](N)CSSC[C@@H](C(=O)N2CCC[C@H]2C(=O)N[C@@H](CC(C)C)C(=O)NCC(N)=O)NC(=O)[C@H](CC(N)=O)NC(=O)[C@H](CC(N)=O)NC1=O (H-CYINNCPLG-NH2; disulfide 1-6) | 108 | 300 | 490 | 929 | 823
